Source: PubChem (Sanford-Burnham Center for Chemical Genomics)
The list is not random: actives were taken first. Their share in the collection is about 2.9%.
SENP1 FRET inh: SENP1 (human) catalytic domain inhibition; inhibition, % at 10 µM; Q9P0U3; recombinant SENP1 catalytic domain, CyPet-SUMO1-YPet FRET cleavage; hit rate 0.21% among 360,000; AID 624204;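 active means inhibition at least 30% at 10 µM, raw YFP signal under a set limit, fluorescence ratio 0.5 to 1.5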
Target sequence (Q9P0U3 419-644 limits assumed): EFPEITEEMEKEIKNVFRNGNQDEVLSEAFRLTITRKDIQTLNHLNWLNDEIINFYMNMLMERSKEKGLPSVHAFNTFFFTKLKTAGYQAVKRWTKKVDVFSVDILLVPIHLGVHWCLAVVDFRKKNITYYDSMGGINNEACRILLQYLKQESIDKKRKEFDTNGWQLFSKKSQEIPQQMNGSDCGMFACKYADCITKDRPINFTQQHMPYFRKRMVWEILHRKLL
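Test system: human SENP1 catalytic domain; medium: Tris pH 8 buffer plus EDTA, NaCl, BME, BSA, NP40, catalase; incubation: 50 min reaction at room temperature; technique: FRET, CFP and YFP emission; controls: no-enzyme low control and enzyme-plus-DMSO high control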
SENP6 block: inhibitors of human SENP6 protease | AID 2599 | Q9GZR1 | Recombinant SENP6 catalytic domain, aminoluciferin luminescence | hit rate 1.8% among 330,000 | inhibition, % at 10 µM;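 active means inhibition above about 50% at the single tested dose, limit read from the data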
Apaf-1 inh: inhibitors of human Apaf-1 apoptosome. reconstituted apoptosome caspase-3 activity, DEVD-Rh110 fluorescence. inhibition, % at 20 µM. hit rate 0.71% among 330,000; active means inhibition of at least 40% at 20 µM
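System – cell-free apoptosome with Apaf-1, procaspase-3 and caspase-9 · Buffer or medium – pH 7.5 Hepes buffer with CHAPS, BSA, DTT · Also added – cytochrome c with DEVD-Rh110 · Times – 30 min compound preincubation, 50 min activation, room temperature · Technique – Rh110 fluorescence intensity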
SENP8 block-1: inhibitors of human SENP8 protease. recombinant SENP8, Nedd8 substrate fluorescence. hit rate 0.64% among 360,000. inhibition, % at 20 µM; in the data active means inhibition mostly above about 40%, no sharp cut-off; inactive means mostly below about 27%
SENP8 block-2: SENP8 protease inhibition. inhibition, % at 10 µM. Q96LD8. hit rate 1.2% among 330,000. purified SENP8, Z-RLRGG-aminoluciferin cleavage, luminescence; in the data active means inhibition above about 50%
SENP7 block: SENP7 protease inhibition; hit rate 1.5% among 330,000; recombinant SENP7, Z-RLRGG-aminoluciferin luminescence, 40 min; inhibition, % at 5 µM;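 active means inhibition above about 50% at the single test dose, limit read from the data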
Target sequence (Q9BQF6 706-1050 limits assumed): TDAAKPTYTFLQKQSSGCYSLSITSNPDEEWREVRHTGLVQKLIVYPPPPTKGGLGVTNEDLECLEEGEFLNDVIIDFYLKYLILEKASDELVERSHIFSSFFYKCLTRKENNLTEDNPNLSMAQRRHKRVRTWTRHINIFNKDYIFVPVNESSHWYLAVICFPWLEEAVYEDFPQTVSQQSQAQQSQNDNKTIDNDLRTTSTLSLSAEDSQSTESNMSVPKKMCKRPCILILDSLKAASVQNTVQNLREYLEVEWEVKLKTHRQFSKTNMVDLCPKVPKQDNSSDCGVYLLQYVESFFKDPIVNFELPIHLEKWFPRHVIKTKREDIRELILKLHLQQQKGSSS
SENP8 confirm: human SENP8 inhibition, confirmed. shares compounds with SENP7 block. Recombinant SENP8, Z-RLRGG-aminoluciferin luminescence, 60 min. inhibition, % at 12.5 µM. hit rate 40% among 6,200. AID 488912;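 active means mean inhibition across replicates above about 50%, limit read from the data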
SENP6 conf: confirmation of human SENP6 protease inhibitors. hit rate 58% among 6,200. recombinant SENP6, Z-RLRGG-aminoluciferin luminescence. shares compounds with SENP7 block. inhibition, % at 12.5 µM
SENP7 confirm: confirmation of human SENP7 protease inhibitors. shares compounds with SENP7 block. recombinant SENP7, Z-RLRGG-aminoluciferin luminescence, 40 min. inhibition, % at 12.5 µM. hit rate 69% among 6,200. AID 488917
Casp3 SENP sel: selectivity test for SENP inhibitors: human caspase-3 inhibition. hit rate 60% among 6,200. AID 488918. purified caspase-3, Z-DEVD-aminoluciferin luminescence, 60 min. shares compounds with SENP7 block. inhibition, % at 12.5 µM;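 active means mean inhibition above about 50%, limit read from the data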
Luc interf: luminescence interference (SENP counter-screen) | Pre-incubated SENP8/Z-RLRGG-aminoluciferin, luciferase luminescence interference | inhibition, % at 12.5 µM | hit rate 39% among 6,200 | AID 488919 | shares compounds with SENP7 block;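 active means mean inhibition above about 50% when retested at one dose, limit read from the data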
Each line names hits and unclear results; the compound was inactive in the other large screens (follow-up assays come after a bar, where shown).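 How the source made its calls, unless noted: active means mean inhibition above about 50% in the one-dose retest (limit read from the data); inactive means the rest.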

FC(F)(F)c1ccccc1Cc1c(-c2ccc(Cl)cc2)nc2ccc(Br)cn12	none (no result: SENP6 block, Apaf-1 inh, SENP8 block-2, SENP7 block)
N#Cc1ccsc1NC(=O)COC(=O)c1cc(Br)ccc1O	SENP6 block 94.6, SENP8 block-2 88.7, SENP7 block 84.9 | SENP8 confirm 75.4 | SENP6 conf 81.8 | SENP7 confirm 86.6 | Casp3 SENP sel 70.4 | Luc interf inactive
COc1ccccc1N1CCN(c2ccc3ccccc3n2)CC1	none
COc1ccc(CCC(=O)Nc2sccc2C#N)cc1	SENP6 block 85.6, SENP8 block-2 80.4, SENP7 block 87.0 (no result: SENP1 FRET inh, SENP8 block-1) | SENP8 confirm 84.1 | SENP6 conf 84.8 | SENP7 confirm 97.5 | Casp3 SENP sel 89.3 | Luc interf 59.2
N/C(=N\OC(=O)c1cccs1)c1ccccc1	SENP8 block-2 91.3, SENP7 block 99.0 | SENP8 confirm 92.7 | SENP6 conf 95.0 | SENP7 confirm 100.7 | Casp3 SENP sel 97.1 | Luc interf 93.3
C/C(CC(=O)Nc1cccc(F)c1)=N\NC(=O)c1ccncc1	none
COc1ccc(S(=O)(=O)N2CCN(c3ccccn3)CC2)cc1[N+](=O)[O-]	SENP6 block 85.4 | SENP8 confirm inactive | SENP6 conf inactive | SENP7 confirm inactive | Casp3 SENP sel inactive | Luc interf inactive
O=C(Nc1ccc(Cl)c(Cl)c1)Nc1ccccc1O	SENP8 block-2 98, SENP7 block 97 | SENP8 confirm 98 | SENP6 conf 100 | SENP7 confirm 104 | Casp3 SENP sel 90 | Luc interf 98
COc1ccc2sc(NC(=O)c3ccco3)nc2c1	SENP6 block 89.8, SENP8 block-2 87.2 | SENP8 confirm 86.7 | SENP6 conf 90.4 | SENP7 confirm 97.4 | Casp3 SENP sel 90.9 | Luc interf 85.9
Cc1cccc(N/N=C(\C#N)S(=O)(=O)C(C)(C)C)c1	none (no result: SENP6 block, Apaf-1 inh, SENP8 block-2, SENP7 block)
Cc1cc(C)n(-c2ccc(C(=O)NCC(c3ccco3)N3CCCC3)cc2)n1 (centres undefined)	none
CC(C)NC(=O)C1(C)CSCC(=O)N1CC(F)(F)F (centres undefined)	none (no result: SENP6 block, Apaf-1 inh, SENP8 block-2, SENP7 block)
CCN1CCN(CCNC(=O)Cn2c(=O)c3cccn3c3ccc(F)cc32)CC1	none
COc1ccc(C)cc1NC(=O)C1CCCN(S(=O)(=O)c2cccnc2)C1 (centres undefined)	SENP8 block-2 60 | SENP8 confirm inactive | SENP6 conf inactive | SENP7 confirm inactive | Casp3 SENP sel inactive | Luc interf inactive
OC(c1cccc(OCc2ccccc2)c1)c1nnc(-c2ccccc2)o1 (centres undefined)	none
CC1(C(=O)Nc2ccc3c(c2)OCCO3)CN(S(C)(=O)=O)CC(=O)N1CC(F)(F)F (centres undefined)	none (no result: SENP6 block, Apaf-1 inh, SENP8 block-2, SENP7 block)
Clc1cccc(-c2nc(-c3ccccn3)no2)c1	SENP6 block 96.0, SENP8 block-2 92.4, SENP7 block 97.9 | SENP8 confirm 97.0 | SENP6 conf 98.0 | SENP7 confirm 101.8 | Casp3 SENP sel 97.2 | Luc interf 96.6
CC1(C(=O)NS(=O)(=O)c2cccc(Cl)c2)CCN1C(=O)C1(c2ccc(Cl)cc2)CCC1 (centres undefined)	none (no result: SENP6 block, Apaf-1 inh, SENP8 block-2, SENP7 block)
COc1cccc(-c2nnc(NC(=O)c3cccc(F)c3)o2)c1	SENP6 block 60, SENP8 block-2 56 | SENP8 confirm inactive | SENP6 conf inactive | SENP7 confirm inactive | Casp3 SENP sel inactive | Luc interf inactive
COC(=O)/C=C1\OC(c2ccccc2)c2ccccc21 (centres undefined)	none (no result: SENP6 block, Apaf-1 inh, SENP8 block-2, SENP7 block)
O=[N+]([O-])c1cccc(/C=C/c2ccc3cccc(O)c3n2)c1	none
COc1ccc(NC(=O)COC(=O)c2ccc3ccccc3n2)cc1	none
CC(C)COC(=O)c1ccc2c(c1O)C(=O)c1ccccc1C2=O	SENP6 block 81, SENP7 block 93 | SENP8 confirm 85 | SENP6 conf 88 | SENP7 confirm 95 | Casp3 SENP sel 59 | Luc interf 52
CCCOc1ccc(-c2nnc(-c3ccco3)o2)cc1	SENP8 block-2 78.4, SENP7 block 87.4 | SENP8 confirm inactive | SENP6 conf inactive | SENP7 confirm 59.1 | Casp3 SENP sel inactive | Luc interf inactive
O=c1nc2c(-c3ccccc3F)n[nH]n2c2ccccc12	SENP6 block 85, SENP8 block-2 90, SENP7 block 90 | SENP8 confirm 79 | SENP6 conf 92 | SENP7 confirm 100 | Casp3 SENP sel 93 | Luc interf 53
Cc1coc(C)c1C(=O)Nc1ccc2ccccc2c1	SENP6 block 65.8 | SENP8 confirm inactive | SENP6 conf inactive | SENP7 confirm 79.4 | Casp3 SENP sel 52.4 | Luc interf 60.0
O=C(O)c1ccc(N=Nc2c(O)ccc3ncccc23)cc1	SENP6 block 96.7, SENP8 block-2 96.9, SENP7 block 100.4 | SENP8 confirm 98.6 | SENP6 conf 99.2 | SENP7 confirm 102.3 | Casp3 SENP sel 89.1 | Luc interf 61.7
CC(C)C(=O)Nc1ccc(N2CCN(c3ccc(F)cc3)CC2)cc1	none
CCOc1ccccc1Nc1nnc(SCC(=O)N(C)C2CCS(=O)(=O)C2)s1 (centres undefined)	none
Cc1ccc(N=Cc2c(O)c3ccccc3oc2=O)c(C)c1	SENP7 block 86 | SENP8 confirm 53 | SENP6 conf 52 | SENP7 confirm inactive | Casp3 SENP sel inactive | Luc interf inactive
CN1CCN(c2ccc(Cl)cc2NC(=O)c2cc(=O)[nH]c3ccccc23)CC1	none
Cc1cccc(/C(N)=N/OC(=O)c2ccco2)c1	SENP6 block 92, SENP8 block-2 84, SENP7 block 91 | SENP8 confirm 91 | SENP6 conf 92 | SENP7 confirm 101 | Casp3 SENP sel 94 | Luc interf 86
COCCSc1nnc(NC(=O)c2ccco2)s1	SENP7 block 92.4 | SENP8 confirm inactive | SENP6 conf inactive | SENP7 confirm inactive | Casp3 SENP sel inactive | Luc interf inactive
O=C(CCl)NN1C(=O)NC(c2ccccc2)(c2ccccc2)C1=O	none
Cc1nnc(NC(=O)c2sc3ccccc3c2Cl)s1	none
